pIC50: −log10 of the molar value.

For experiment [1], the target named is Cholinesterase (Equus caballus, UniProt P81908). Kind of experiment: Inhibition of equine serum BChE using butyrylthiocholine iodide as substrate preincubated for 5 mins followed by substrate addition measured after 5 mins by Ellman's method. The essentials: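 Ellman's method with equine serum BChE and butyrylthiocholine iodide; DTNB read-out at 412 nm, 25 °C. Phosphate buffer pH 8.0. At least five concentrations (normally 10^-4 to 10^-9 M), each in triplicate, to build the inhibition curve. Data are means of at least three determinations.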

Experiment [2] in a line: Selectivity ratio of IC50 for electric eel AChE to IC50 for equine serum BChE. The essentials: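 AChE is electric eel Type VI-S with acetylthiocholine; BChE is equine serum with butyrylthiocholine. At least five concentrations, each in triplicate. Ratio = IC50(AChE)/IC50(BChE).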
Experiment [3] addresses Acetylcholinesterase (Electrophorus electricus, UniProt O42275). The experiment can be described thus: Inhibition of electric eel AChE using acetylthiocholine iodide as substrate preincubated for 5 mins followed by substrate addition measured after 5 mins by Ellman's method.

Sequence of Acetylcholinesterase (O42275 whole entry): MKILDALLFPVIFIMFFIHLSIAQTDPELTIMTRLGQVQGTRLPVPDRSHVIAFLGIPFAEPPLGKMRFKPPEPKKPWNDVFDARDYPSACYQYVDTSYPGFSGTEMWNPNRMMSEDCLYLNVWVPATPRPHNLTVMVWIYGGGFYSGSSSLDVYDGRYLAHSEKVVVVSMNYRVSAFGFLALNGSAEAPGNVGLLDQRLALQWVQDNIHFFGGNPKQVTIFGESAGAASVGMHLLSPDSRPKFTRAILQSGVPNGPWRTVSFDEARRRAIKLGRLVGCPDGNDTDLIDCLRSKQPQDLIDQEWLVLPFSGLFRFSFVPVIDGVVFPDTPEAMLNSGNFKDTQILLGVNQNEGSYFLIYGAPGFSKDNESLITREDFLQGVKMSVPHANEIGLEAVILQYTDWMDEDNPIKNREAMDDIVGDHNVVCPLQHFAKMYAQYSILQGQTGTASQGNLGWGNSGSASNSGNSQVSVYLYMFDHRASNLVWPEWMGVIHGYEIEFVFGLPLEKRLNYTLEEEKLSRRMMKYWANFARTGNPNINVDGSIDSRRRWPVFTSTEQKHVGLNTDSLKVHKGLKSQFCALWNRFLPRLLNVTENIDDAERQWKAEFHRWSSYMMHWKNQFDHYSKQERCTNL
Sequence of Cholinesterase (P81908 whole entry): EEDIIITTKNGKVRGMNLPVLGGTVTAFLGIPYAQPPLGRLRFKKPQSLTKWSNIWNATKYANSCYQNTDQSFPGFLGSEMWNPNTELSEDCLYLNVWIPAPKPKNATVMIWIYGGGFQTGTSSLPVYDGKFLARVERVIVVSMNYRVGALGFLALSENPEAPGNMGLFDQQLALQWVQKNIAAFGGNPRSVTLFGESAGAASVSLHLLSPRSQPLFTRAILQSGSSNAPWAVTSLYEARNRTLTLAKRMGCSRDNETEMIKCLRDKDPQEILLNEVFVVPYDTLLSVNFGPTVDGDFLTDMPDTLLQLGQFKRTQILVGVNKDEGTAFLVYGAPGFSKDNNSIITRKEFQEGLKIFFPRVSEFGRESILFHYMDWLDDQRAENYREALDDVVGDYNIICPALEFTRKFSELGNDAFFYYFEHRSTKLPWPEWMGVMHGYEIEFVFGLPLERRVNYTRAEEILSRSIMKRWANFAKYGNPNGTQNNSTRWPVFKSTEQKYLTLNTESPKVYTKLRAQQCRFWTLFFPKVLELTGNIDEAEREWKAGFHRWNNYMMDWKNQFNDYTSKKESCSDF

In the case of `CC(C)NCc1cccc2[nH]c3cc(O)ccc3c12`, the pIC50 in experiment [1] is 4.76; in experiment [3], 4.36. Besides, in experiment [2], the Ratio IC50 worked out at 3.54.
With `CCN(CC)Cc1cccc2[nH]c3cc(OC)ccc3c12`, the pIC50 in experiment [1] was 4.83; in experiment [3] it was 4.42. Moreover, the Ratio IC50 in experiment [2] was found to be 2.54.
The like results for `COc1ccc2c(c1)oc1cccc(CNC(C)C)c12` were, in that order, 4.87, 4.94 and 0.86.
